The text below walks through data of ChEMBL document CHEMBL1144989, “Synthesis and biological evaluation of resveratrol and analogues as apoptosis-inducing agents” (J Med Chem, 2003).

Some results are limits rather than exact numbers.

For experiment [1], the system named is HL-60. Kind of experiment: In vitro concentration required to induce apoptosis in HL60 cells. The format is functional, cell-based, Homo sapiens. Summed up:
(§1)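 Apoptosis scored morphologically after acridine orange/ethidium bromide labeling. 2 × 10^5 cells were pelleted at 300g, resuspended in dye mix and examined under a fluorescence microscope with a 100× oil objective. Percentages were confirmed by annexin V/PI and by the PI sub-G0-G1 hypodiploid peak after 48 h culture. Compounds were diluted in medium from DMSO or PBS, DMSO ≤0.1%.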

Experiment [2] relates to HL-60. Kind of experiment: In vitro inhibitory concentration against proliferation of HL60 cells. Type of experiment: functional, cell-based, Homo sapiens. In outline: (§2)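 Cells were cultured at 37 °C in 5% CO2. 2 × 10^5 cells in 1 mL complete medium were treated with a range of drug concentrations for 48 h. Viable cells were counted on a hemocytometer after trypan blue staining and expressed as percent of control proliferation. Compounds were diluted in medium from DMSO or PBS stocks, final DMSO ≤0.1%, protected from light.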

Experiment [3] deals with HL-60. The experiment in a line: (§3) In vitro concentration required to induce apoptosis in HL60R cells. The format is functional, cell-based. Particulars: Homo sapiens. Summed up: as §1
Experiment [4] deals with HL-60. Kind of experiment: In vitro concentration required to inhibit cell proliferation in HL60R cells. Particulars: Homo sapiens.
Experiment [5] relates to HL-60. The experiment in a line: (§4) In vitro inhibitory concentration against proliferation of HL60R cells. Particulars: Homo sapiens. The format is functional, cell-based. In outline: as §2
The subject of experiment [6] is HL-60. The experiment in a line: (§5) In vitro inhibitory concentration against proliferation of HL60R cells along with 5 (uM) verapamil. The format is functional, cell-based. Particulars: Homo sapiens. In outline:
as §2

For experiment [7], the system named is HL-60. Described as §3. Type of experiment: functional, cell-based. Particulars: Homo sapiens. Summed up:
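HL60R cells in 5% CO2 at 37 °C, treated with a range of drug concentrations for 48 h. Cells were labelled with acridine orange/ethidium bromide and scored under fluorescence microscopy (100× oil) as live, apoptotic or necrotic. The AC50 is derived from the percentage of apoptotic cells. Annexin V/PI staining and PI sub-G0-G1 flow cytometry served as confirmation. DMSO ≤0.1%.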
The source holds these as a separate data set.

Experiment [8] relates to HL-60. Described as §4. Type of experiment: functional, cell-based. Particulars: Homo sapiens. In outline: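 HL60R cells, 2 × 10^5 per well in 1 mL complete medium at 37 °C with 5% CO2, treated with a range of drug concentrations for 48 h. Compounds were dissolved in DMSO or PBS, with final DMSO ≤0.1%. Viable cells were counted by trypan blue exclusion on a hemocytometer and expressed as percent of control proliferation to derive the IC50.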
The source holds these as a separate data set.

The subject of experiment [9] is HL-60. The description is as §5. The format is functional, cell-based. Particulars: Homo sapiens. In outline: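 HL60R cells, 2 × 10^5 per well in 1 mL complete medium at 37 °C with 5% CO2, given verapamil together with a range of drug concentrations for 48 h. Viable cells were counted by trypan blue exclusion on a hemocytometer and expressed as percent of control proliferation to derive the IC50. Final DMSO ≤0.1%.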
This is another data set of the same source.

Compound `COc1cc(/C=C/c2ccc(O)c(OC)c2)cc(OC)c1` came in with an AC50 in the experiment with HL-60 [1] (Homo sapiens, HL-60) of 40000 nM. Moreover, it took 25000 nM to reach half-maximal inhibition in the experiment with HL-60 [2] (Homo sapiens, HL-60) (IC50).

In the experiment with HL-60 [1] (Homo sapiens, HL-60), `COc1ccc(/C=C/c2cc(O)cc(O)c2)cc1N` came in with an AC50 above 200000 nM. The IC50 with HL-60 [2] (Homo sapiens, HL-60) was found to be 80000 nM.

The compound `COc1cc(/C=C\c2ccc(O)c(OC)c2)cc(OC)c1` gave an AC50 in the experiment on HL-60 [1] (Homo sapiens, HL-60) of 38000 nM. Also, the IC50 in the experiment with HL-60 [2] (Homo sapiens, HL-60) came out at 20000 nM.

In the case of `Nc1ccn([C@@H]2O[C@H](CO)[C@@H](O)[C@@H]2O)c(=O)n1` [CYTARABINE], the AC50 in the experiment on HL-60 [3] worked out at 8000 nM; in the experiment with HL-60 [1] (Homo sapiens, HL-60), 150 nM. In addition, the IC50 in the experiment on HL-60 [2] (Homo sapiens, HL-60) turned out to be 80 nM; in the experiment on HL-60 [4], 350 nM.

In the experiment with HL-60 [1] (Homo sapiens, HL-60), `COc1ccc(/C=C\c2cc(O)cc(O)c2)cc1O` displayed an AC50 of 70000 nM. The same compound yielded an IC50 in the experiment on HL-60 [2] (Homo sapiens, HL-60) of 40000 nM.

With `COc1cccc2c1C(=O)c1c(O)c3c(c(O)c1C2=O)C[C@@](O)(C(C)=O)C[C@@H]3O[C@H]1C[C@H](N)[C@H](O)[C@H](C)O1` [DAUNORUBICIN], the AC50 in the experiment on HL-60 [3] is 10000 nM; with HL-60 [1] (Homo sapiens, HL-60), 40 nM. Further, the IC50 in the experiment on HL-60 [2] (Homo sapiens, HL-60) came out at 5 nM; in the experiment on HL-60 [5], 1500 nM; with HL-60 [6] it was 40 nM.

`COc1cc(/C=C\c2ccc(O)cc2)cc(OC)c1` came in with an AC50 with HL-60 [1] (Homo sapiens, HL-60) of 5000 nM. Also, in the experiment on HL-60 [2] (Homo sapiens, HL-60), the IC50 amounted to 2000 nM.

On to CISPLATIN, for which the AC50 in the experiment with HL-60 [1] (hl-60) was determined as 1200 nM. The same compound showed an IC50 in the experiment with HL-60 [2] (hl-60) of 600 nM.

Compound `O=c1[nH]cc(F)c(=O)[nH]1` [FLUOROURACIL] had an AC50 with HL-60 [1] (Homo sapiens, HL-60) of 6500 nM. Also, it took 1500 nM to reach half-maximal inhibition with HL-60 [2] (Homo sapiens, HL-60) (IC50).

In the experiment on HL-60 [1] (Homo sapiens, HL-60), `COc1cc(/C=C\c2ccc(O[Si](C)(C)C(C)(C)C)cc2)cc(OC)c1` showed an AC50 above 200000 nM. In the experiment on HL-60 [2] (Homo sapiens, HL-60), this compound displayed an IC50 of 50000 nM.

Regarding `Oc1ccc(/C=C\c2cc(O)cc(O)c2)cc1` [CIS-RESVERATROL], the AC50 with HL-60 [1] (Homo sapiens, HL-60) is above 200000 nM. The compound also gave an IC50 in the experiment on HL-60 [2] (Homo sapiens, HL-60) of 42000 nM.

With `Oc1ccc(/C=C/c2cc(O)cc(O)c2)cc1` [RESVERATROL], the activity in the experiment with HL-60 [1] (Homo sapiens, HL-60) was half-maximal at 50000 nM (AC50). In the experiment with HL-60 [2] (Homo sapiens, HL-60), this compound registered an IC50 of 5000 nM.

In the experiment with HL-60 [1] (Homo sapiens, HL-60), `COc1cc(/C=C\c2ccc(O)c(O)c2)cc(OC)c1` returned an AC50 of 100 nM. The same compound yielded an IC50 in the experiment with HL-60 [2] (Homo sapiens, HL-60) of 50 nM.

On to `COc1cc(/C=C\c2ccc(OC)c(N)c2)cc(OC)c1`, for which the AC50 in the experiment with HL-60 [3] was found to be 50 nM; in the experiment on HL-60 [1] (Homo sapiens, HL-60), 40 nM. Moreover, the IC50 in the experiment with HL-60 [5] was 35 nM; in the experiment on HL-60 [6], 32 nM.

For the compound `COc1cc(/C=C/c2ccc(O)c(O)c2)cc(OC)c1`, in the experiment on HL-60 [1] (Homo sapiens, HL-60), the AC50 was 1000 nM. Besides, in the experiment on HL-60 [2] (Homo sapiens, HL-60), the IC50 is 800 nM.

For the compound `COc1cc(/C=C/c2ccc(OC)c(N)c2)cc(OC)c1`, in the experiment with HL-60 [1] (Homo sapiens, HL-60), the AC50 turned out to be 8000 nM. This compound also displayed an IC50 in the experiment with HL-60 [2] (Homo sapiens, HL-60) of 4000 nM.

The compound `COc1cc(/C=C/c2ccc(O)cc2)cc(OC)c1` [PTEROSTILBENE] registered an AC50 in the experiment on HL-60 [1] (Homo sapiens, HL-60) of 70000 nM. For the same compound, in the experiment with HL-60 [2] (Homo sapiens, HL-60), inhibition was half-maximal at 35000 nM (IC50).

In the experiment with HL-60 [1] (Homo sapiens, HL-60), `COc1cc(/C=C/c2ccc(O[Si](C)(C)C(C)(C)C)cc2)cc(OC)c1` came in with an AC50 above 200000 nM. Moreover, in the experiment on HL-60 [2] (Homo sapiens, HL-60), the midpoint of inhibition, the IC50, lay at 48000 nM.

As to `COc1ccc(/C=C/c2cc(O)cc(O)c2)cc1O`, the AC50 in the experiment with HL-60 [1] (Homo sapiens, HL-60) is above 200000 nM. Also, in the experiment on HL-60 [2] (Homo sapiens, HL-60), it took 48000 nM to reach half-maximal inhibition (IC50).

On to `COc1cc(/C=C\c2ccc(OC)c(O)c2)cc(OC)c1`, for which the AC50 in the experiment with HL-60 [7] turned out to be 30 nM; with HL-60 [1] (Homo sapiens, HL-60), 40 nM. Also, the results for the IC50 in the experiment with HL-60 [8] and with HL-60 [9] were 25 nM and 20 nM, respectively.

In the case of `COc1cc(/C=C/c2ccc(OC)c(O)c2)cc(OC)c1`, in the experiment with HL-60 [1] (Homo sapiens, HL-60), half-maximal activity (AC50) was put at 900 nM. Also, in the experiment on HL-60 [2] (Homo sapiens, HL-60), half-maximal inhibition (IC50) was put at 700 nM.

With `COc1cc([C@@H]2c3cc4c(cc3[C@@H](O[C@@H]3O[C@@H]5CO[C@@H](C)O[C@H]5[C@H](O)[C@H]3O)[C@H]3COC(=O)[C@H]23)OCO4)cc(OC)c1O` [ETOPOSIDE], the concentration at half-maximal activity (AC50) turned out to be 15000 nM with HL-60 [3] and 450 nM in the experiment on HL-60 [1] (Homo sapiens, HL-60). In addition, the IC50 in the experiment with HL-60 [2] (Homo sapiens, HL-60) was 123 nM; in the experiment on HL-60 [5], 6500 nM; in the experiment on HL-60 [6] it was 500 nM.

`COc1ccc(/C=C\c2cc(O)cc(O)c2)cc1N` yielded an AC50 in the experiment on HL-60 [1] (Homo sapiens, HL-60) of 68000 nM. For the same compound, in the experiment with HL-60 [2] (Homo sapiens, HL-60), the IC50 stood at 40000 nM.
